Measured values reported in ChEMBL document CHEMBL4765370, “Design, synthesis, and biological evaluation of aryl piperazines with potential as antidiabetic agents via the stimulation of glucose uptake and inhibition of NADH:ubiquinone oxidoreductase” (Eur J Med Chem, 2020).

What was measured:
[1] = Cmax in C57 Black mouse kidney at 10 mg/kg, iv; assay type: ADME, organism-based; design: route intravenous, dose 10 mg/kg
Summary of the method: (§1)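 Male C57BL/6 mice were given a single 10 mg/kg dose either intravenously or orally. The oral and IV solutions were formulated in 10% DMSO, 10% cremaphor and 80% saline. Concentrations in plasma and in the tissues collected were determined after dosing, with n = 3 per route. Values are given as mean ± SEM.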

[2] = Tmax in C57 Black mouse brain at 10 mg/kg, po; assay type: ADME, organism-based
Summary of the method: (§2)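 Male C57BL/6 mice (n = 3) dosed at 10 mg/kg by IV or oral (PO) route. Dosing solutions were formulated in 10% DMSO, 10% cremaphor and 80% saline. Compound levels were measured in plasma and tissues over time, and values are given as mean ± SEM.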

[3] = Apparent permeability in MDCK-MDR1 cells at 10 uM after 30 mins by LC-MS/MS analysis; assay type: ADME, cell-based, Canis lupus familiaris; conditions: dog
Summary of the method: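 Test article was taken from a 10 mM DMSO stock and diluted in DMEM to a final 10 µM donor solution, with 10 µM propranolol as internal standard. It was applied to hMDR1-MDCK monolayers on filters. Transfer to the receiver compartment was measured over 30 min in both directions, apical-to-basolateral and basolateral-to-apical. Quantification was by LC-MS/MS, n = 3.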

[4] = Tmax in C57 Black mouse kidney at 10 mg/kg, iv; assay type: ADME, organism-based; summary of the method: as §2
[5] = AUClast in C57 Black mouse brain at 10 mg/kg, po; assay type: ADME, organism-based; design: route oral, time 0 - last, dose 10 mg/kg; summary of the method: as §1
[6] = Cmax in C57 Black mouse brain at 10 mg/kg, po; assay type: ADME, organism-based; design: route oral, dose 10 mg/kg; summary of the method: as §1
[7] = AUClast in C57 Black mouse kidney at 10 mg/kg, iv; assay type: ADME, organism-based; design: route intravenous, time 0 - last, dose 10 mg/kg; summary of the method: as §1
[8] = Intrinsic clearance in mouse hepatocytes at 1 uM up to 120 mins by HPLC-MS/MS analysis; assay type: ADME, cell-based, Hepatocyte; conditions: 2 h
[9] = Volume of distribution in C57 Black mouse brain at 10 mg/kg, iv; assay type: ADME, organism-based; summary of the method: as §2
[10] = Intrinsic clearance in human microsomes at 1 uM up to 120 mins by HPLC/MS-MS analysis; assay type: ADME, Microsome
[11] = AUCall in C57 Black mouse brain at 10 mg/kg, iv; assay type: ADME, organism-based; design: dose 10 mg/kg; summary of the method: as §1
[12] = Tmax in C57 Black mouse liver at 10 mg/kg, po; assay type: ADME, organism-based; summary of the method: as §2
[13] = AUCinfinity in C57 Black mouse brain at 10 mg/kg, iv; assay type: ADME, organism-based; design: time infinity, route intravenous, dose 10 mg/kg; summary of the method: as §1
[14] = AUClast in C57 Black mouse plasma at 10 mg/kg, po; assay type: ADME, organism-based; design: route oral, time 0 - last, dose 10 mg/kg; summary of the method: as §1
[15] = AUCinfinity in C57 Black mouse liver at 10 mg/kg, iv; assay type: ADME, organism-based; design: route intravenous, time infinity, dose 10 mg/kg; summary of the method: as §1
[16] = AUCall in C57 Black mouse spleen at 10 mg/kg, iv; assay type: ADME, organism-based; design: dose 10 mg/kg; summary of the method: as §1
[17] = AUClast in C57 Black mouse spleen at 10 mg/kg, iv; assay type: ADME, organism-based; design: time 0 - last, route intravenous, dose 10 mg/kg; summary of the method: as §1
[18] = Cmax in C57 Black mouse liver at 10 mg/kg, po; assay type: ADME, organism-based; design: route oral, dose 10 mg/kg; summary of the method: as §1
[19] = target: CYP2D6 (Homo sapiens, UniProt P10635); assay: Inhibition of human CYP2D6 using fluorogenic substrate incubated for 60 mins in presence of NADPH by fluorescence assay relative to control; assay type: ADME; conditions: probe fluorogenic substrate
Summary of the method: (§3)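 Baculosomes each expressing a single cDNA-derived human P450 isozyme were incubated with compound at 10 µM, a fluorogenic substrate and NADPH. Incubation was at 37 °C for at least 60 min before fluorescence was read, n = 3.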

[20] = Cmax in C57 Black mouse plasma at 10 mg/kg, iv; assay type: ADME, organism-based; design: route intravenous, dose 10 mg/kg; summary of the method: as §1
[21] = AUCinfinity in C57 Black mouse muscle at 10 mg/kg, iv; assay type: ADME, organism-based, Muscle tissue; design: time infinity, route intravenous, dose 10 mg/kg; summary of the method: as §1
[22] = Half life in C57 Black mouse plasma at 10 mg/kg, po; assay type: ADME, organism-based; summary of the method: as §2
[23] = AUCall in C57 Black mouse brain at 10 mg/kg, po; assay type: ADME, organism-based; design: dose 10 mg/kg; summary of the method: as §1
[24] = Protein binding human serum at 1 uM after 60 to 120 mins by HPLC-MS/MS analysis; assay type: ADME, cell-free; conditions: time 60-120 min, read-out: PB (converted)
[25] = Lipophilicity, logP of compound; assay type: physicochemical; conditions: octanol/water
[26] = Volume of distribution in C57 Black mouse plasma at 10 mg/kg, iv; assay type: ADME, organism-based; summary of the method: as §2
[27] = Cmax in C57 Black mouse spleen at 10 mg/kg, po; assay type: ADME, organism-based; design: route oral, dose 10 mg/kg; summary of the method: as §1
[28] = AUCall in C57 Black mouse liver at 10 mg/kg, po; assay type: ADME, organism-based; design: dose 10 mg/kg; summary of the method: as §1
[29] = AUClast in C57 Black mouse kidney at 10 mg/kg, po; assay type: ADME, organism-based; design: time 0 - last, route oral, dose 10 mg/kg; summary of the method: as §1
[30] = Tmax in C57 Black mouse plasma at 10 mg/kg, iv; assay type: ADME, organism-based; summary of the method: as §2
[31] = AUCall in C57 Black mouse spleen at 10 mg/kg, po; assay type: ADME, organism-based; design: dose 10 mg/kg; summary of the method: as §1
[32] = Volume of distribution in C57 Black mouse liver at 10 mg/kg, iv; assay type: ADME, organism-based; summary of the method: as §2
[33] = Toxicity in C57BL/6 mouse at 10 mg/kg, iv or po; assay type: organism-based; conditions: in vivo
[34] = Inhibition of NADH:ubiquinone oxidoreductase in rat liver mitochondria incubated for 3 mins
[35] = Tmax in C57 Black mouse liver at 10 mg/kg, iv; assay type: ADME, organism-based; summary of the method: as §2
[36] = Clearance in C57 Black mouse assessed as liver blood flow at 10 mg/kg, iv or po; assay type: ADME, organism-based; conditions: in vivo
[37] = target: T1, CYP1A2 (Homo sapiens, UniProt P05177); assay: Inhibition of human CYP1A2 using fluorogenic substrate incubated for 60 mins in presence of NADPH by fluorescence assay relative to control; assay type: ADME; conditions: probe fluorogenic substrate; summary of the method: as §3
T1 sequence (P05177 whole entry): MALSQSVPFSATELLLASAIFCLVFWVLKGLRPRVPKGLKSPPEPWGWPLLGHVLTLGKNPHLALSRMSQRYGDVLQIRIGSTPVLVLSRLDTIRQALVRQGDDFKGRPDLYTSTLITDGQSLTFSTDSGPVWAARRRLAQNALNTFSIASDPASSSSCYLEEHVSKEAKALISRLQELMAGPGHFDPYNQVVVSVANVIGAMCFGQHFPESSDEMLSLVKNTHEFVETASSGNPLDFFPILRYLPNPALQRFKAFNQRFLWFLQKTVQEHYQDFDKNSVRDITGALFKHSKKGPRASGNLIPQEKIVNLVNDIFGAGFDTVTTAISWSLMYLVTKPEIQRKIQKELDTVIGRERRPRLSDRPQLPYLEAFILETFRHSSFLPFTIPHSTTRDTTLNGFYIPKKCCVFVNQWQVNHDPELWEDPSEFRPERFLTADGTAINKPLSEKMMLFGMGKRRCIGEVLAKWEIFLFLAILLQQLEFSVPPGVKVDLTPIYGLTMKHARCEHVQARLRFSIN

[38] = Intrinsic clearance in human hepatocytes at 1 uM up to 120 mins by HPLC-MS/MS analysis; assay type: ADME, cell-based, Hepatocyte; conditions: 2 h
[39] = Metabolic stability in human hepatocytes assessed as hepatic extraction ratio at 1 uM up to 120 mins by HPLC-MS/MS analysis; assay type: ADME, cell-based, Hepatocyte
Summary of the method: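 Cryopreserved hepatocytes (human or mouse) added to buffer containing compound at 1 µM; incubated at 37 °C up to 120 min, stopped with acetonitrile containing internal standard. Centrifuged supernatant analysed for parent compound by HPLC-MS/MS; n = 2. Half-life and intrinsic clearance (µL/min/10^6 cells) derived; extraction ratio reported from these.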

CYP2D6, sequence (P10635 whole entry): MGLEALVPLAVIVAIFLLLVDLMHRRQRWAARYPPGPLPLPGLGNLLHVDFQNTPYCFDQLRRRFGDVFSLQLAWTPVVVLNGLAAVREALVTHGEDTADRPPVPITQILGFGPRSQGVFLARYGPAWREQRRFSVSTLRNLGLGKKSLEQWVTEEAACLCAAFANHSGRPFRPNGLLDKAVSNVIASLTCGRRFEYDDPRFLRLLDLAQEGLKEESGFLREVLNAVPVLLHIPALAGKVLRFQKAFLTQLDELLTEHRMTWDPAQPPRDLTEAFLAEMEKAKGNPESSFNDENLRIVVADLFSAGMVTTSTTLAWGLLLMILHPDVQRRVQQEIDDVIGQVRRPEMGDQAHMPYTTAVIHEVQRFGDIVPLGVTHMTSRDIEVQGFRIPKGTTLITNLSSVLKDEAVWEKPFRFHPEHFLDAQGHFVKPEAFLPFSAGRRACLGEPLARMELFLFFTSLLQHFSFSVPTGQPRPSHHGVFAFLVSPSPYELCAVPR

O=C(CCCc1cccs1)N1CCN(c2ccc(C(F)(F)F)cc2)CC1
Cmax [1]: 0.552 µg/mL
Tmax [2]: 15 min
Papp at 0.5 h, 10 µM [3]: 271 nm/s
Tmax [4]: 1.8 min
AUC(0-t) [5]: 0.763 µg·h/mL
Cmax [6]: 1.43 µg/mL
AUC(0-t) [7]: 0.32 µg·h/mL
CLH [8]: 8 µL/min
Vd [9]: 1.83 L/kg
microsomal CLint at 1 µM [10]: 116 µL/min/mg
AUC [11]: 0.246 µg·h/mL
Tmax [12]: 15 min
AUC(0-inf) [13]: 0.253 µg·h/mL
AUC(0-t) [14]: 0.52 µg·h/mL
AUC(0-inf) [15]: 0.531 µg·h/mL
AUC [16]: 0.463 µg·h/mL
AUC(0-t) [17]: 0.463 µg·h/mL
Cmax [18]: 4.88 µg/mL
inhibition at 1 h [19]: -2.7%
Cmax [20]: 0.996 µg/mL
AUC(0-inf) [21]: 0.107 µg·h/mL
half-life [22]: 45.6 min
AUC [23]: 0.763 µg·h/mL
fraction unbound at 1 µM [24]: 0.0052
logP [25]: 4.79
Vd [26]: 1.69 L/kg
Cmax [27]: 1.1 µg/mL
AUC [28]: 4.05 µg·h/mL
AUC(0-t) [29]: 1.22 µg·h/mL
Tmax [30]: 1.8 min
AUC [31]: 1.26 µg·h/mL
Vd [32]: 3.06 L/kg
Activity [33]: Non-Toxic
IC50 [34]: 27 µM
Tmax [35]: 1.8 min
clearance [36]: 5.4 L/h/kg
inhibition at 1 h [37]: 53.7%
CLH [38]: 346 µL/min
hepatic extraction ratio at 2 h, 1 µM [39]: 0.98
